Active and inactive are the calls of the source.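 Rule for the calls, unless noted: active = viability at or below 10% of carrier control in both of two separate runs; inconclusive = viability at or below 10% in only one of the two runs; inactive = the rest.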

Experiment [1] is described as follows: Her2 expression decrease, cell viability multiplex – SKBR3 breast tumor cells, AlphaScreen, ATP viability, primary screen (AID 461;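 active = Her2 level under about 52% in both replicate screens, with viability over 70% of control, limit read from the data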;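 for Her2 level: lower value means less Her2 protein in the cells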;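 for viability: percent of carrier control wells set as 100% viability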). The note with it: SKBR3 Her2 protein level, 18-24 h, measured here: SKBR3 viability, ATP luminescence, at 10 µM.
For experiment [2], the target named is Receptor tyrosine-protein kinase erbB-2 (Homo sapiens) (UniProt P04626). The description is as above. The note with it: 18-24 h, at 10 µM, stronger effect = lower value.
Sequence of Receptor tyrosine-protein kinase erbB-2 (Homo sapiens) (P04626 whole entry, looked up): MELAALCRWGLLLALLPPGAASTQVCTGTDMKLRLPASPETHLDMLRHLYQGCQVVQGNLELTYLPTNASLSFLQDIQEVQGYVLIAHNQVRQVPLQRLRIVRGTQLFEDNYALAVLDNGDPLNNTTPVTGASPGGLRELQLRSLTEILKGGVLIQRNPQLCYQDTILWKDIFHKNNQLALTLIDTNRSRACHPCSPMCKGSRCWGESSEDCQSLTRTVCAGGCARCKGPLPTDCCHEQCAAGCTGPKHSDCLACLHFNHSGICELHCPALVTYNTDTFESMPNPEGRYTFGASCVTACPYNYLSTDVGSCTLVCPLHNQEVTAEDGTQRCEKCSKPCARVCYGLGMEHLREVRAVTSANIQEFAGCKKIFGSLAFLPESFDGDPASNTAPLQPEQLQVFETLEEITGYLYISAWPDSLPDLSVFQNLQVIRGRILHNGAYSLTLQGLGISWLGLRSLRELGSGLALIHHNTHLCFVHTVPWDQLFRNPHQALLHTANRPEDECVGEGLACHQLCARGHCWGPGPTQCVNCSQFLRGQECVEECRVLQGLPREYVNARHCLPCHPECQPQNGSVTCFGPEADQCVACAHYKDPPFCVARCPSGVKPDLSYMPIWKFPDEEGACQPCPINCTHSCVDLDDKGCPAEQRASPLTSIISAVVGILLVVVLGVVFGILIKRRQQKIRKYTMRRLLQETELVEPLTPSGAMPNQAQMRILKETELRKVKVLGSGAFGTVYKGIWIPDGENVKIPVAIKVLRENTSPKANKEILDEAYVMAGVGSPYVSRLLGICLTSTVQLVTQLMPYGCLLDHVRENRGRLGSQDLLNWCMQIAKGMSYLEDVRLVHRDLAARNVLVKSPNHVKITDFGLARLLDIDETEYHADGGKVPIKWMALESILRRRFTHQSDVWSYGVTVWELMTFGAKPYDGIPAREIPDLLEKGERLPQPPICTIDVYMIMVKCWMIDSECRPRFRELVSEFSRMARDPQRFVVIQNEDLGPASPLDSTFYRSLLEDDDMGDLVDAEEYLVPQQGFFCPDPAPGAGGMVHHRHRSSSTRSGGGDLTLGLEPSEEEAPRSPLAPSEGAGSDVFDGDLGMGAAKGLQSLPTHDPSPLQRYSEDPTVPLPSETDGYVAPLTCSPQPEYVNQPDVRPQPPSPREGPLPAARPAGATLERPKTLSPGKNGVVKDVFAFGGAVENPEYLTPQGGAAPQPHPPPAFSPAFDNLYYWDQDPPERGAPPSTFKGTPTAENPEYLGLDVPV
Experiment [3] in a line: reduced viability of SK-BR-3 breast cancer cells – cell-based, 24 h, human, pilot screen (AID 572).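 Note: compound exposure lasted between 18 and 24 h rather than exactly 24 h; 100% = carrier-treated control wells.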 The note with it: SK-BR-3 viability, CellTiter-Glo luminescence, at 10 µM, stronger effect = lower value. For orientation: In ATP-based viability assays light output follows the ATP content of the culture.
Experiment [4] can be described thus: HUVEC growth inhibition – cell-based, human, primary screen (AID 575;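 active = viability at or below 30% in both replicate assays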;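 note: 100% = median of untreated cell wells with 0.1% DMSO on each plate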). To be noted: HUVEC proliferation, CellTiter-Glo luminescence, 72 h; at 10 µM; stronger effect = lower value. The procedure, abridged:
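Test system: primary human umbilical vein endothelial cells; medium: endothelial basal medium with 2% FBS plus growth supplements; dosing: 10 µM compound only; times: 72 h treatment at 37 °C; signal: CTG luminescence; read-out: % viability relative to median vehicle-well signal on each plate; control set: vehicle and MePR control wells; plate: 384-well, collagen-coated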

Experiment [5] is described as follows: H69AR cell proliferation blockers – human, duplicate replicates, primary screen (AID 580;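 active = viability at or under a set limit in both replicates, limit being median viability minus 3 SD, cut at about 48% in these data, passing the limit was not always enough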;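 note: 100% = mean luminescence of untreated wells and 0% = no signal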). To be noted: H69AR lung tumor cells viability, ATP luminescence, 72 h; at 10 µM; stronger effect = lower value.
Experiment [6] in a line: MRP1 drug-resistance reversers in H69AR cells – cell-based, doxorubicin co-treatment, pilot screen (AID 601;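 active = viability loss from added drug above about 55%, and viability with drug at most 40%, in both replicates, limit read from the data, passing the limit was not always enough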). To be noted: CellTiter-Glo, 72 h, at 10 µM; for differential viability (reversal): stronger effect = higher value.
Experiment [7] in a line: yeast transport mutant growth inhibition pilot in 384-well plates, post-Golgi transport modulator project (AID 636; in the data active = inhibition above about 31%). The note with it: absorbance 615 nm, about 18 h, stronger effect = higher value.
Experiment [8] in a line: growth suppression of yeast trafficking mutant, preliminary HTS, modulators of trafficking downstream of Golgi apparatus project, 1536-format plate, OD 615 nm (AID 637; in the data active = inhibition above about 30%). The note with it: yeast transport mutant growth, absorbance 615 nm, 18 h; stronger effect = higher value.
Setting [9] is: H69AR cells + 2 uM doxorubicin, measured here: viability with 2 uM doxorubicin, stronger effect = lower value.
[10] abbreviates: H69AR cells, compound alone cytotoxicity.

For orientation: viability means a read-out of living cells in per cent, often relative to untreated cells. Broadly, the inhibition is the change of the read-out against control, counted positive when it falls. For the molecule `O=C(CCCC(=O)OCC(=O)NC1CCCC1)Nc1ccccn1`, the viability in experiment [1] was 95.5%; in experiment [3], 95.5% (inactive); in experiment [4], 98.1% (inactive); in experiment [5], 96.9% (inactive); in experiment [6] (setting [9]) it was 103%; in experiment [6] (setting [10]), 96.9%. The Her2 level in experiment [2] was 88% (inactive). Also, the differential viability (reversal) in experiment [6] (H69AR cells + 2 uM doxorubicin) is -6.12% (inactive). In addition, the inhibition in experiment [7] was -6.8% (inactive); in experiment [8], 3.28% (inactive).

In the case of `Cn1c(=O)c2c(nc(NCCc3ccccc3)n2CC(=O)NCCc2ccccc2)n(C)c1=O`, the viability in experiment [1] is 91%; in experiment [3], 91% (inactive); in experiment [4], 99.9% (inactive); in experiment [5], 79% (inactive); in experiment [6] (setting [9]) it was 70.2%; in experiment [6] (setting [10]) it was 79%. For the same molecule, in experiment [2], the Her2 level was 90.5% (inactive). For the same molecule, in experiment [6] (H69AR cells + 2 uM doxorubicin), the differential viability (reversal) is 8.86% (inactive). Also, the inhibition in experiment [7] was -1.05% (inactive); in experiment [8], 9.68% (inactive).

Turning to `COc1cc(C2C(C#N)=C(N)OC3=C2C(=O)CCC3)ccc1OC(=O)N1CCOCC1` (stereo not given), the viability in experiment [1] was 132%; in experiment [3] it was 132% (inactive); in experiment [4], 93% (inactive); in experiment [5], 87.3% (inactive); in experiment [6] (setting [9]), 83.6%; in experiment [6] (setting [10]), 87.3%. The Her2 level in experiment [2] was 91.5% (inactive). Besides, in experiment [6] (H69AR cells + 2 uM doxorubicin), the differential viability (reversal) was 3.67% (inactive). The figures for the inhibition in experiment [7] and in experiment [8] were -5.87% (inactive) and -0.66% (inactive), respectively.

Consider `CCOc1ccc2[nH]c(=O)c(C(c3nnnn3CC3CCCO3)N3CCc4ccccc4C3)cc2c1` (stereo not given), for which the viability is 97% in experiment [1]; 97% (inactive) in experiment [3]; 81.1% (inactive) in experiment [4]; 85.8% (inactive) in experiment [5]; 49.2% in experiment [6] (setting [9]); 85.8% in experiment [6] (setting [10]). Further, the Her2 level in experiment [2] is 82.5% (inactive). Also, the differential viability (reversal) in experiment [6] (H69AR cells + 2 uM doxorubicin) is 36.5% (inactive). The inhibition is -4.93% (inactive) in experiment [7] and 2.62% (inactive) in experiment [8].

On to `CCN(CC)S(=O)(=O)c1ccc(F)cc1`, for which the viability is 116% in experiment [1]; 116% (inactive) in experiment [3]; 98.7% (inactive) in experiment [4]; 93% (inactive) in experiment [5]; 87.1% in experiment [6] (setting [9]); 93% in experiment [6] (setting [10]). Also, in experiment [2], the Her2 level was 106% (inactive). For the same molecule, the differential viability (reversal) in experiment [6] (H69AR cells + 2 uM doxorubicin) is 5.97% (inactive). For the same molecule, the inhibition in experiment [7] is -8.77% (inactive); in experiment [8] it was 4.13% (inactive).

As for `CC1(C)NC(=O)N(CNc2cc(Cl)ccc2Cl)C1=O`, the viability was 104% in experiment [1]; 104% (inactive) in experiment [3]; 85.7% (inactive) in experiment [4]; 96.4% (inactive) in experiment [5]; 95.5% in experiment [6] (setting [9]); 96.4% in experiment [6] (setting [10]). Also, the Her2 level in experiment [2] was 87.5% (inactive). Further, in experiment [6] (H69AR cells + 2 uM doxorubicin), the differential viability (reversal) was 0.94% (inactive). Besides, the inhibition in experiment [7] was -3.55% (inactive); in experiment [8], -1.82% (inactive).

Turning to `COCCOC(=O)C1=C(N)OC2=C(C(=O)CC(C)(C)C2)C1c1cccnc1` (stereo not given), the viability in experiment [1] was 76%; in experiment [3], 76% (inactive); in experiment [4] it was 101% (inactive); in experiment [5], 99% (inactive); in experiment [6] (setting [9]), 91.9%; in experiment [6] (setting [10]), 99%. For the same molecule, the Her2 level in experiment [2] is 101% (inactive). For the same molecule, the differential viability (reversal) in experiment [6] (H69AR cells + 2 uM doxorubicin) is 7.16% (inactive). Moreover, the figures for the inhibition in experiment [7] and in experiment [8] were -5.95% (inactive) and -1.31% (inactive), respectively.

As for `CC(=O)NS(=O)(=O)c1ccc(NC(=O)c2ccccc2F)cc1`, the viability in experiment [1] is 72%; in experiment [3], 72% (inactive); in experiment [4], 87.3% (inactive); in experiment [5], 99.4% (inactive); in experiment [6] (setting [9]), 95.5%; in experiment [6] (setting [10]), 99.4%. Also, the Her2 level in experiment [2] was 95% (inactive). The differential viability (reversal) in experiment [6] (H69AR cells + 2 uM doxorubicin) is 3.83% (inactive). Further, the inhibition in experiment [7] is 0% (inactive); in experiment [8] it was 2.33% (inactive).

As for `COc1ccc(Cc2nn3c(-c4cc(OC)c(OC)c(OC)c4)nnc3s2)cc1`, the viability in experiment [1] is 95%; in experiment [3] it was 95% (inactive); in experiment [4] it was 102% (inactive); in experiment [5] it was 81.6% (inactive); in experiment [6] (setting [9]), 69.9%; in experiment [6] (setting [10]), 81.6%. In addition, the Her2 level in experiment [2] is 76.5% (inactive). Further, the differential viability (reversal) in experiment [6] (H69AR cells + 2 uM doxorubicin) is 11.7% (inactive). Besides, the values for the inhibition in experiment [7] and in experiment [8] were -6.08% (inactive) and 5.17% (inactive), respectively.

For the molecule `CC(C)CC(=O)Nc1ccccc1-c1nnn(CC(=O)N2CCOCC2)n1`, the viability in experiment [1] is 102%; in experiment [3], 102% (inactive); in experiment [4] it was 87.8% (inactive); in experiment [5] it was 86.8% (inactive); in experiment [6] (setting [9]) it was 88.5%; in experiment [6] (setting [10]), 86.8%. Further, the Her2 level in experiment [2] is 92% (inactive). Also, the differential viability (reversal) in experiment [6] (H69AR cells + 2 uM doxorubicin) is -1.72% (inactive). Besides, the values for the inhibition in experiment [7] and in experiment [8] were -5.87% (inactive) and -1.77% (inactive), respectively.

Regarding `Cc1cc(NC(=O)COC(=O)c2cccc(S(=O)(=O)N3CCOCC3)c2)no1`, the viability in experiment [1] was 112%; in experiment [3] it was 112% (inactive); in experiment [4], 92.4% (inactive); in experiment [5] it was 91.1% (inactive); in experiment [6] (setting [9]), 84.8%; in experiment [6] (setting [10]), 91.1%. The Her2 level in experiment [2] was 88% (inactive). In experiment [6] (H69AR cells + 2 uM doxorubicin), the differential viability (reversal) was 6.37% (inactive). Further, the inhibition in experiment [7] is -5% (inactive); in experiment [8], 1.9% (inactive).

With `CCOC(=O)Cn1nc(-c2ccc(C)cc2)ccc1=O`, the viability in experiment [1] was 99%; in experiment [3], 99% (inactive); in experiment [4], 94.1% (inactive); in experiment [5] it was 100% (inactive); in experiment [6] (setting [9]), 84.6%; in experiment [6] (setting [10]), 100%. The Her2 level in experiment [2] is 115% (inactive). For the same molecule, the differential viability (reversal) in experiment [6] (H69AR cells + 2 uM doxorubicin) is 15.4% (inactive). For the same molecule, the inhibition is -5.32% (inactive) in experiment [7] and 7.21% (inactive) in experiment [8].

With `CCOC(=O)Nc1ccc2c(c1)N(C(=O)CN(CC)CC)c1ccccc1C=C2`, the viability was 87.5% in experiment [1]; 87.5% (inactive) in experiment [3]; 97.3% (inactive) in experiment [4]; 91.4% (inactive) in experiment [5]; 82.8% in experiment [6] (setting [9]); 91.4% in experiment [6] (setting [10]). Besides, the Her2 level in experiment [2] is 93% (inactive). In addition, in experiment [6] (H69AR cells + 2 uM doxorubicin), the differential viability (reversal) was 8.63% (inactive). The inhibition in experiment [7] was -4.61% (inactive); in experiment [8] it was 5.9% (inactive).

For `CCn1c(COc2cccc3ccccc23)nnc1SCC(N)=O`, the viability in experiment [1] was 96%; in experiment [3], 96% (inactive); in experiment [4] it was 91% (inactive); in experiment [5], 91.1% (inactive); in experiment [6] (setting [9]), 78.2%; in experiment [6] (setting [10]), 91.1%. Moreover, in experiment [2], the Her2 level is 75% (inactive). In addition, the differential viability (reversal) in experiment [6] (H69AR cells + 2 uM doxorubicin) was 13% (inactive). Also, the figures for the inhibition in experiment [7] and in experiment [8] were -4.21% (inactive) and 0.18% (inactive), respectively.

On to `Cc1oc(-c2ccccc2)cc1C(N)=O`, for which the viability in experiment [1] was 103%; in experiment [3], 103% (inactive); in experiment [4] it was 92.3% (inactive); in experiment [5], 100% (inactive); in experiment [6] (setting [9]), 80.3%; in experiment [6] (setting [10]), 100%. Also, in experiment [2], the Her2 level was 78.5% (inactive). Besides, the differential viability (reversal) in experiment [6] (H69AR cells + 2 uM doxorubicin) was 20% (inactive). Further, the inhibition was -0.79% (inactive) in experiment [7] and -2.9% (inactive) in experiment [8].

Consider `O=C(O)CCNc1nc(-c2ccccc2)nc2ccccc12`, for which the viability in experiment [1] is 87%; in experiment [3], 87% (inactive); in experiment [4] it was 96.3% (inactive); in experiment [5] it was 91.1% (inactive); in experiment [6] (setting [9]) it was 93.8%; in experiment [6] (setting [10]), 91.1%. In addition, the Her2 level in experiment [2] was 102% (inactive). In experiment [6] (H69AR cells + 2 uM doxorubicin), the differential viability (reversal) was -2.72% (inactive). In addition, the results for the inhibition in experiment [7] and in experiment [8] were -0.13% (inactive) and -1.11% (inactive), respectively.

The values above are taken from PubChem BioAssay.
